Results as given in ChEMBL document CHEMBL1142953, “Calcitonin gene-related peptide analogues with aza and indolizidinone amino acid residues reveal conformational requirements for antagonist activity at the human calcitonin gene-related peptide 1 receptor” (J Med Chem, 2007).
Calls of active or inactive are those of the source. The rule behind the calls is not given here. Where a SMILES comes first, the peptide text is derived from it.

What was measured:
Assay type in all cases: functional, cell-based
[1] = molecular target: Calcitonin gene-related peptide type 1 receptor (Homo sapiens) (UniProt Q16602); test: Partial agonist activity at human CGRP1 expressed in HEK293 cells assessed by measuring cAMP production upto 1 uM
Calcitonin gene-related peptide type 1 receptor (Homo sapiens), sequence (Q16602 whole entry): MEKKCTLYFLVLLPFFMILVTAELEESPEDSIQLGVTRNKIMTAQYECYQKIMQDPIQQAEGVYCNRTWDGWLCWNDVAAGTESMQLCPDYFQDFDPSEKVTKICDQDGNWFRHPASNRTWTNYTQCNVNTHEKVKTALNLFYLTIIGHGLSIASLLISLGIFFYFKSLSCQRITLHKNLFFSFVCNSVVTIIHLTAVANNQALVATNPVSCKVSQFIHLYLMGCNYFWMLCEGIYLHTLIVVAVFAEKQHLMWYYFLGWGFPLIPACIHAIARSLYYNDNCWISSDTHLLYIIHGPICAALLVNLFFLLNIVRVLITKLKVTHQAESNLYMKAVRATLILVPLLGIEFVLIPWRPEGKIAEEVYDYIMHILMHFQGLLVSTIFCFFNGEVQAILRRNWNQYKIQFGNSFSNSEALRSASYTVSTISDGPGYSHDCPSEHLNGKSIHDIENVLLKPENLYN
Procedure, shortened: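 HEK293 cells stably expressing CRLR were exposed to CGRP27-37 analogues up to 1 µM without α-CGRP. cAMP production was measured with a fluorescence-based kit as the read-out.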

[2] = molecular target: Calcitonin gene-related peptide type 1 receptor (Homo sapiens) (UniProt Q16602); test: Antagonist activity against human CGRP1 expressed in HEK293 cells assessed as inhibition of human alpha-CGRP-promoted cAMP production upto 100 uM
Procedure, shortened: (§1)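 HEK293 cells stably expressing CRLR, seeded at 5000 cells/well. Cells preincubated with peptide analogues for 15 min at 37 °C, then stimulated with 0.5 nM α-CGRP for 15 min at 37 °C. cAMP measured with a fluorescence-based kit. Peptides tested up to 100 µM. At least three independent experiments in triplicate, analysed by nonlinear curve fitting; mean ± SEM.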

[3] = molecular target: Calcitonin gene-related peptide type 1 receptor (Homo sapiens) (UniProt Q16602); test: (§2) Antagonist activity against human CGRP1 expressed in HEK293 cells assessed as inhibition of human alpha-CGRP-promoted cAMP production; set-up: concentration or dose not given beside the values; conditions: concentration not given here; procedure, shortened: as §1
[4] = molecular target: Calcitonin gene-related peptide type 1 receptor (Homo sapiens, UniProt O60894+Q16602); test: as §2; procedure, shortened: as §1
Calcitonin gene-related peptide type 1 receptor, sequence (Q16602 whole entry, one chain of several): as the sequence (Q16602 whole entry) above

Compound	Activity [1]	Activity [2]	inhibition [3]	IC50 [4]
CC(C)[C@H](NC(=O)[C@H](CC(=O)O)NC(=O)[C@@H](NC(=O)[C@@H]1CCCN1C(=O)[C@@H](NC(=O)[C@@H](N)Cc1ccccc1)C(C)C)[C@@H](C)O)C(=O)N[C@H]1C[C@H]2CCC[C@@H](C(=O)N[C@@H](Cc3ccccc3)C(=O)N[C@@H](C)C(=O)N[C@@H](Cc3ccccc3)C(N)=O)N2C1=O	inactive	inactive		
CC(C)[C@H](NC(=O)[C@@H](N)Cc1ccccc1)C(=O)N1CCC[C@H]1C(=O)N[C@H](C(=O)N[C@H]1C[C@H]2CCC[C@@H](C(=O)NCC(=O)N3CCC[C@H]3C(=O)N[C@@H](Cc3ccccc3)C(=O)N[C@@H](C)C(=O)N[C@@H](Cc3ccccc3)C(N)=O)N2C1=O)[C@H](C)O	inactive	inactive		
CC(C)[C@H](NC(=O)N(CC(=O)O)NC(=O)[C@@H](NC(=O)[C@@H]1CCCN1)[C@@H](C)O)C(=O)NCC(=O)N1CCC[C@H]1C(=O)N[C@@H](Cc1ccccc1)C(=O)N[C@@H](C)C(=O)N[C@@H](Cc1ccccc1)C(N)=O (HELM PEPTIDE1{P.T.[O=C(O)CN(N[*:1])C(=O)[*:2]].V.G.P.F.A.F.[am]}$$$$V2.0)		inactive		
CC(C)[C@H](NC(=O)[C@H](CC(=O)O)NC(=O)[C@@H](NC(=O)[C@@H]1CCCN1)[C@@H](C)O)C(=O)NNC(=O)N1CCC[C@H]1C(=O)N[C@@H](Cc1ccccc1)C(=O)N[C@@H](C)C(=O)N[C@@H](Cc1ccccc1)C(N)=O (HELM PEPTIDE1{P.T.D.V.[O=C(NN[*:1])[*:2]].P.F.A.F.[am]}$$$$V2.0)		inactive		
CC(C)[C@H](NC(=O)[C@H](CC(=O)O)NC(=O)[C@@H](NC(=O)[C@@H]1CCCN1)[C@@H](C)O)C(=O)NCC(=O)N1CCCC1C(=O)N[C@@H](Cc1ccccc1)C(=O)N[C@H]1C[C@H]2C[C@@H](c3ccccc3)C[C@@H](C(N)=O)N2C1=O (stereo partly drawn) (HELM PEPTIDE1{P.T.D.V.G.[O=C(C1CCCN1[*:1])[*:2]].F.[NC(=O)[C@@H]1C[C@H](c2ccccc2)C[C@@H]2C[C@H](N[*:1])C(=O)N21]}$$$$V2.0)		inactive		
CC(C)[C@H](NC(=O)[C@H](CC(=O)O)NC(=O)[C@@H](NC(=O)[C@@H]1CCCN1)[C@@H](C)O)C(=O)NCC(=O)N[C@H]1C[C@H]2CCC[C@@H](C(=O)N[C@@H](C)C(=O)N[C@@H](Cc3ccccc3)C(N)=O)N2C1=O		inactive		
CC(C)[C@H](NC(=O)[C@H](CC(=O)O)NC(=O)[C@@H](NC(=O)[C@@H]1CCCN1C(=O)[C@@H](NC(=O)[C@H](N)Cc1ccccc1)C(C)C)[C@@H](C)O)C(=O)NNC(=O)N1CCC[C@H]1C(=O)N[C@@H](Cc1ccccc1)C(=O)N[C@@H](C)C(=O)N[C@@H](Cc1ccccc1)C(N)=O	inactive		70%	
CC(C)[C@H](NC(=O)[C@H](CC(=O)O)NC(=O)[C@@H](NC(=O)[C@@H]1CCCN1C(=O)[C@@H](NC(=O)[C@@H](N)Cc1ccccc1)C(C)C)[C@@H](C)O)C(=O)NCC(=O)N[C@H]1C[C@H]2CCC[C@@H](C(=O)N[C@@H](C)C(=O)N[C@@H](Cc3ccccc3)C(N)=O)N2C1=O	inactive	inactive		
CC(C)[C@H](NC(=O)[C@H](CC(=O)O)NC(=O)[C@@H](NC(=O)[C@@H]1CCCN1C(=O)[C@@H](NC(=O)[C@@H](N)Cc1ccccc1)C(C)C)[C@@H](C)O)C(=O)NCC(=O)N1CCC[C@@H]1C(=O)N[C@@H](Cc1ccccc1)C(=O)N[C@H]1C[C@H]2C[C@@H](c3ccccc3)C[C@@H](C(N)=O)N2C1=O	inactive	inactive		
CC(C)[C@H](NC(=O)[C@H](CC(=O)O)NC(=O)[C@@H](NC(=O)[C@@H]1CCCN1C(=O)[C@@H](NC(=O)N(N)Cc1ccccc1)C(C)C)[C@@H](C)O)C(=O)NCC(=O)N1CCC[C@H]1C(=O)N[C@@H](Cc1ccccc1)C(=O)N[C@@H](C)C(=O)N[C@@H](Cc1ccccc1)C(N)=O	inactive		69%	0.589 µM
CC(C)[C@H](NC(=O)[C@H](CC(=O)O)NC(=O)[C@@H](NC(=O)C1CCCN1C(=O)[C@@H](NC(=O)[C@@H](N)Cc1ccccc1)C(C)C)[C@@H](C)O)C(=O)NCC(=O)N[C@H]1C[C@H]2C[C@@H](c3ccccc3)C[C@@H](C(=O)N[C@@H](C)C(=O)N[C@@H](Cc3ccccc3)C(N)=O)N2C1=O (stereo partly drawn)	inactive	inactive		
CC(C)[C@H](NC(=O)[C@H](CC(=O)O)NC(=O)[C@@H](NC(=O)[C@@H]1CCCN1C(=O)[C@@H](NC(=O)[C@@H](N)Cc1ccccc1)C(C)C)[C@@H](C)O)C(=O)NCC(=O)N[C@H]1CC[C@H]2CC[C@@H](C(=O)N[C@@H](C)C(=O)N[C@@H](Cc3ccccc3)C(N)=O)N2C1=O	inactive	inactive		
CC(C)[C@H](NC(=O)[C@H](CC(=O)O)NC(=O)[C@@H](NC(=O)C1CCCN1)[C@@H](C)O)C(=O)NCC(=O)N[C@H]1C[C@H]2C[C@@H](c3ccccc3)C[C@@H](C(=O)N[C@@H](C)C(=O)N[C@@H](Cc3ccccc3)C(N)=O)N2C1=O (stereo partly drawn)		inactive		
CC(C)[C@H](NC(=O)[C@H](CC(=O)O)NC(=O)[C@@H](NC(=O)[C@@H]1CCCN1)[C@@H](C)O)C(=O)NCC(=O)N1CCCN1C(=O)N[C@@H](Cc1ccccc1)C(=O)N[C@@H](C)C(=O)N[C@@H](Cc1ccccc1)C(N)=O (HELM PEPTIDE1{P.T.D.V.G.[O=C(N1CCCN1[*:1])[*:2]].F.A.F.[am]}$$$$V2.0)			68%	4.47 µM
CC(C)[C@H](NC(=O)[C@H](CC(=O)O)NC(=O)[C@@H](NC(=O)[C@@H]1CCCN1C(=O)[C@@H](NC(=O)[C@H](N)Cc1ccccc1)C(C)C)[C@@H](C)O)C(=O)NCC(=O)N1CCC[C@H]1C(=O)N[C@@H](Cc1ccccc1)C(=O)NN(C)C(=O)N[C@@H](Cc1ccccc1)C(N)=O	inactive		51%	
CC(C)[C@H](NC(=O)[C@H](CC(=O)O)NC(=O)[C@@H](NC(=O)[C@@H]1CCCN1C(=O)[C@@H](NC(=O)[C@@H](N)Cc1ccccc1)C(C)C)[C@@H](C)O)C(=O)NCC(=O)N1CCC[C@H]1C(=O)N[C@@H](Cc1ccccc1)C(=O)N[C@@H](C)C(=O)N[C@@H](Cc1ccccc1)C(N)=O	inactive		68%	
CC(C)[C@H](NC(=O)[C@H](CC(=O)O)NC(=O)[C@@H](NC(=O)[C@@H]1CCCN1C(=O)[C@@H](NC(=O)[C@@H](N)Cc1ccccc1)C(C)C)[C@@H](C)O)C(=O)NNC(=O)N1CCC[C@H]1C(=O)N[C@@H](Cc1ccccc1)C(=O)N[C@@H](C)C(=O)N[C@@H](Cc1ccccc1)C(N)=O				0.0676 µM
CC(C)[C@H](NC(=O)N(CC(=O)O)NC(=O)[C@@H](NC(=O)[C@@H]1CCCN1C(=O)[C@@H](NC(=O)[C@@H](N)Cc1ccccc1)C(C)C)[C@@H](C)O)C(=O)NCC(=O)N1CCC[C@H]1C(=O)N[C@@H](Cc1ccccc1)C(=O)N[C@@H](C)C(=O)N[C@@H](Cc1ccccc1)C(N)=O (HELM PEPTIDE1{F.V.P.T.[O=C(O)CN(N[*:1])C(=O)[*:2]].V.G.P.F.A.F.[am]}$$$$V2.0)	inactive		59%	0.38 µM
CC(C)[C@H](NC(=O)[C@H](CC(=O)O)NC(=O)[C@@H](NC(=O)[C@@H]1CCCN1C(=O)[C@@H](NC(=O)[C@H](N)Cc1ccccc1)C(C)C)[C@@H](C)O)C(=O)NCC(=O)N1CCC[C@H]1C(=O)NN(Cc1ccccc1)C(=O)N[C@@H](C)C(=O)N[C@@H](Cc1ccccc1)C(N)=O	inactive		69%	
CC(C)[C@H](NC(=O)[C@H](CC(=O)O)NC(=O)[C@@H](NC(=O)[C@@H]1CCCN1)[C@@H](C)O)C(=O)NCC(=O)N1CCC[C@H]1C(=O)N[C@@H](Cc1ccccc1)C(=O)NN(C)C(=O)N[C@@H](Cc1ccccc1)C(N)=O (HELM PEPTIDE1{P.T.D.V.G.P.F.[CN(N[*:1])C(=O)[*:2]].F.[am]}$$$$V2.0)		inactive		
CC(C)[C@H](NC(=O)[C@H](CC(=O)O)NC(=O)[C@@H](NC(=O)[C@@H]1CCCN1)[C@@H](C)O)C(=O)NCC(=O)N1CCC[C@H]1C(=O)NN(Cc1ccccc1)C(=O)N[C@@H](C)C(=O)N[C@@H](Cc1ccccc1)C(N)=O (HELM PEPTIDE1{P.T.D.V.G.P.[O=C(N(Cc1ccccc1)N[*:1])[*:2]].A.F.[am]}$$$$V2.0)		inactive		
H-PTDVGPFAF-NH2			81%	0.776 µM
CC(C)[C@H](NC(=O)[C@H](CC(=O)O)NC(=O)[C@@H](NC(=O)[C@@H]1CCCN1C(=O)[C@@H](NC(=O)[C@@H](N)Cc1ccccc1)C(C)C)[C@@H](C)O)C(=O)NCC(=O)N1CCC[C@H]1C(=O)N[C@@H](Cc1ccccc1)C(=O)NN(C)C(=O)N[C@@H](Cc1ccccc1)C(N)=O				3.55 µM
CC(C)[C@H](NC(=O)[C@H](CC(=O)O)NC(=O)[C@@H](NC(=O)[C@@H]1CCCN1C(=O)[C@@H](NC(=O)[C@@H](N)Cc1ccccc1)C(C)C)[C@@H](C)O)C(=O)NCC(=O)N1CCC[C@H]1C(=O)NN(Cc1ccccc1)C(=O)N[C@@H](C)C(=O)N[C@@H](Cc1ccccc1)C(N)=O				5.75 µM
CC(C)[C@H](NC(=O)[C@@H](N)Cc1ccccc1)C(=O)N1CCC[C@@H]1C(=O)N[C@H](C(=O)N[C@@H](CC(=O)O)C(=O)N[C@H]1C[C@H]2CCC[C@@H](C(=O)N3CCC[C@H]3C(=O)N[C@@H](Cc3ccccc3)C(=O)N[C@@H](C)C(=O)N[C@@H](Cc3ccccc3)C(N)=O)N2C1=O)[C@H](C)O	inactive	inactive		
C[C@H](NC(=O)[C@H](Cc1ccccc1)NC(=O)[C@@H]1CCCN1C(=O)CNC(=O)[C@@H]1CC[C@@H]2CC[C@H](NC(=O)[C@@H](NC(=O)[C@@H]3CCCN3)[C@H](C)O)C(=O)N21)C(=O)N[C@@H](Cc1ccccc1)C(N)=O		inactive		
